Experimental data reported in ChEMBL document CHEMBL1158577, “Role of hydrophobic substituents on the terminal nitrogen of histamine in receptor binding and agonist activity: development of an orally active histamine type 3 receptor agonist and evaluation of its antistress activity in mice” (J Med Chem, 2010).
pEC50, pKi: −log10 of the molar value. The source made the active and inactive calls. The calls are words filed in the database; no cut-off is given here.

How the values were obtained:
[1] = target: T1, Histamine H3 receptor (Homo sapiens, UniProt Q9Y5N1); assay: Displacement of [3H[N-alpha-methylhistamine form human recombinant histamine H3 receptor expressed in CHO cells after 1 hr by liquid scintillation counting; type: cell-based
How it was run: (§1)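 Used CHO cells stably expressing the human H3R for both affinity (pKi) and functional agonist measurements. Each value is the mean ± SEM of n = 3.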

[2] = target: T1, Histamine H3 receptor; assay: Agonist activity at human recombinant histamine H3 receptor expressed in CHO cells assessed as [35S]GTPgammaS binding after 1 hr by liquid scintillation counting; type: functional, cell-based; details: for pEC50: read-out: EC50; how it was run: as §1
[3] = target: T1, Histamine H3 receptor; assay: Agonist activity at human recombinant histamine H3 receptor expressed in CHO cells assessed as [35S]GTPgammaS binding at 10 nM after 1 hr by liquid scintillation counting relative to (R)-alpha-methylhistamine; type: functional, cell-based
How it was run: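 CHO cells stably expressing human H3R. Agonist response is given as a percent of the response to the reference H3R agonist. Results are mean ± SEM, n = 3.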

T1 sequence (Q9Y5N1 whole entry): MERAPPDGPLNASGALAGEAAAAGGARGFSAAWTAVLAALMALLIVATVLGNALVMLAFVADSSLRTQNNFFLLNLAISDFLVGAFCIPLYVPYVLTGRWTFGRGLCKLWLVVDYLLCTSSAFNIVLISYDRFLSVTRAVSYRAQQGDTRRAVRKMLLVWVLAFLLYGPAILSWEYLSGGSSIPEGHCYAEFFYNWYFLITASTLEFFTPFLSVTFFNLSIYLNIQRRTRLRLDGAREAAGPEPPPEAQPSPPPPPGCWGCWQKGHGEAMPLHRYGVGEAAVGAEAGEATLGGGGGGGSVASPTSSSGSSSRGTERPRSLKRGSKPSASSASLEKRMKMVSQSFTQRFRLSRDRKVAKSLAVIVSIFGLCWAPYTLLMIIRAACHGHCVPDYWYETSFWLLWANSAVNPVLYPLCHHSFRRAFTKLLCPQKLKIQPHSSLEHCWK

| SMILES | pKi [1] | pEC50 [2] | Activity [3] | EC50 ([2]; cho) |
| --- | --- | --- | --- | --- |
| c1nc(CCNC2CCCCC2)c[nH]1 | 5.80 | 5.47 | 31% |  |
| c1ncc(CCNc2ccc(C3CCCCC3)cc2)[nH]1 | 8.39 |  |  |  |
| N=C(N)SCCc1cnc[nH]1 [IMETIT] | 9.24 | 8.62 |  |  |
| Cc1ccc(NCCc2cnc[nH]2)cc1 | 7.85 | 7.06 |  |  |

Second part, the compound after the results:

| pKi [1] | pEC50 [2] | Activity [3] | EC50 ([2]; cho) | SMILES |
| --- | --- | --- | --- | --- |
|  |  | 42% |  | c1ccc(NCCc2c[nH]cn2)cc1 |
| 8.96 | 7.72 | 56% |  | FC(F)(F)c1ccc(NCCc2c[nH]cn2)cc1 |
|  |  | 70% |  | CC(C)(C)c1ccc(NCCc2c[nH]cn2)cc1 |
| 7.62 | 7.19 | 56% |  | COc1ccc(NCCc2c[nH]cn2)cc1 |
|  |  | inactive | Not Active | c1nc(CCNc2ccc(C3CCCCC3)cc2)c[nH]1 |
